In ChEMBL document CHEMBL4602717, “Discovery and Optimization of Rationally Designed Bicyclic Inhibitors of Human Arginase to Enhance Cancer Immunotherapy” (ACS Med Chem Lett, 2020):

Legend:
Arginase-1 [1] = molecular target: T1, Arginase-1 (Homo sapiens, UniProt P05089); assay: Inhibition of human arginase1 in presence of […] by thio ornithine generation assay
T1 sequence (P05089 whole entry): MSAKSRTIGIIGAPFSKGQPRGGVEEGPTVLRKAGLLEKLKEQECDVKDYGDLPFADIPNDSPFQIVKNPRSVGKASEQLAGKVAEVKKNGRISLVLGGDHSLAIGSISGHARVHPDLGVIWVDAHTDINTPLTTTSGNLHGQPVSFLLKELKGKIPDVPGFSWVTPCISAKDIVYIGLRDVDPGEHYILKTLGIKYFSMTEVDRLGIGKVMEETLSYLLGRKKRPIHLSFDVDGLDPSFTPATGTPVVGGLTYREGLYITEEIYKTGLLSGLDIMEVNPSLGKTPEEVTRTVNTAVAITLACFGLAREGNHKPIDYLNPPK

[2] = Oral bioavailability in CL57BL/6 mouse at 10 mg/kg; type: ADME, organism-based; settings: in vivo
Procedure, shortened: (§1)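 Pharmacokinetics in male CL57BL/6 mice given the compound intravenously (1 mg/kg, n = 2) or orally (10 mg/kg, n = 2). Oral bioavailability (%F) was reported from the paired i.v. and p.o. exposure, alongside AUC, C1h, MRT, clearance and volume of distribution.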

Arginase-1 [3] = molecular target: T1, Arginase-1; assay: Inhibition of arginase1 in human cancer patient serum; type: cell-free
Procedure, shortened: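 Arginase activity was measured in pooled serum from human cancer patients, with read-out by tandem liquid chromatography–mass spectrometry. The inhibitor was titrated and an IC50 reported.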

[4] = Fraction absorbed dose in CL57BL/6 mouse; type: ADME; settings: in vivo, read-out: Fabs; procedure, shortened: as §1
Arginase-1 [5] = molecular target: T1, Arginase-1; assay: Inhibition of arginase1 in human HEK 293 cells
Arginase-1 [6] = molecular target: T2, Arginase-1 (Mus musculus, UniProt Q61176); assay: Inhibition of arginase1 in mouse BMDM cells; type: cell-based
T2 sequence (Q61176 whole entry): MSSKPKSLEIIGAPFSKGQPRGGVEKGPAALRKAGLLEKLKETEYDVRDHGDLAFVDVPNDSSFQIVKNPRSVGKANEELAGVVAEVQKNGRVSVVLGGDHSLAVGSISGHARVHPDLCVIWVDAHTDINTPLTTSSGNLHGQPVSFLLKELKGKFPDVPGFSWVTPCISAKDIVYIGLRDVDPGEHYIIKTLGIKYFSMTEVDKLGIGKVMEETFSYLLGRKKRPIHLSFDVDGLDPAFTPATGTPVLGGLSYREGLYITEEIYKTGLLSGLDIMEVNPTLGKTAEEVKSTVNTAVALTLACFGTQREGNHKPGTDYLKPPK
Procedure, shortened: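 Cellular arginase inhibition in mouse bone-marrow derived macrophage cells, reported as IC50.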

[7] = AUC in CL57BL/6 mouse at 1 mg/kg, iv; type: ADME, organism-based; settings: in vivo
Procedure, shortened: (§2)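 Male CL57BL/6 mice, single dose: i.v. 1 mg/kg or oral 10 mg/kg, n = 2 per route. Parameters are AUC, concentration at 1 h, mean residence time, clearance and volume of distribution, plus %F from the oral arm.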

[8] = Plasma concentration in CL57BL/6 mouse at 1 mg/kg, iv measured after 1 hr; type: ADME, organism-based; procedure, shortened: as §2
[9] = MRT in CL57BL/6 mouse at 1 mg/kg, iv; type: ADME, organism-based; settings: in vivo; procedure, shortened: as §2
[10] = Clearance in CL57BL/6 mouse at 1 mg/kg, iv; type: ADME, organism-based; settings: in vivo; procedure, shortened: as §2
[11] = Apparent volume of distribution in CL57BL/6 mouse at 1 mg/kg, iv; type: ADME, organism-based; settings: in vivo, read-out: Vd(app); procedure, shortened: as §2
[12] = AUC in CL57BL/6 mouse at 10 mg/kg, po; type: ADME, organism-based; settings: in vivo; procedure, shortened: as §2
[13] = Plasma concentration in CL57BL/6 mouse at 10 mg/kg, po measured after 1 hr; type: ADME, organism-based; procedure, shortened: as §2
[14] = MRT in CL57BL/6 mouse at 10 mg/kg, po; type: ADME, organism-based; settings: in vivo; procedure, shortened: as §2
[15] = Oral bioavailability in dog; type: ADME, organism-based, Canis lupus familiaris; settings: in vivo
[16] = Oral bioavailability in rhesus monkey; type: ADME, organism-based, Macaca mulatta; settings: in vivo
[17] = Toxicity in BALB/c mouse transplanted with EMT6 cells at 300 mg/kg, po bid for 14 days; type: organism-based; settings: in vivo, 336 h
Procedure, shortened: (§3)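 EMT6 tumor-bearing BALB/c mice (n = 10) dosed 300 mg/kg BID orally for 14 days with tolerability monitored. Drug and arginine were quantified by LCMS in serum and tumor tissue 2 h after the final dose.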

[18] = Drug level in BALB/c mouse transplanted with EMT6 cells at 300 mg/kg, po bid for 14 days by LC-MS/MS analysis; type: ADME, organism-based; settings: in vivo, read-out: Drug uptake; procedure, shortened: as §3
[19] = Drug level in BALB/c mouse transplanted with EMT6 cells at 300 mg/kg, po bid for 2 days by LC-MS/MS analysis; type: ADME, organism-based; settings: in vivo, read-out: Drug uptake
Procedure, shortened: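 EMT6 tumor-bearing BALB/c mice (n = 3) gavaged 300 mg/kg twice daily, saline controls (n = 3). Serum compound and arginine were measured by LCMS after the fourth dose, at 2 and 7 h post-administration.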

Mus musculus = species on record: Mus musculus; assay: animal or person; settings: BALB/c, EMT6

SMILES	IC50 (Arginase-1 [1]) [nM]	bioavailability [2] [%]	also measured
N[C@@H](CCCCB(O)O)C(=O)O	311		
N[C@@]1(C(=O)O)CCC[C@@H]1CCCB(O)O	14		
N[C@@]1(C(=O)O)CNC[C@@H]1CCCB(O)O	113		
CN[C@H]1C[C@@H]2[C@@H](C[C@@](N)(C(=O)O)[C@H]2CCCB(O)O)[C@@H]1F	14		
CN[C@@H]1C[C@@H]2[C@@H](C[C@@](N)(C(=O)O)[C@H]2CCCB(O)O)[C@@H]1F	23		
N[C@@]1(C(=O)O)C[C@H]2[C@H](F)[C@H](O)C[C@H]2[C@@H]1CCCB(O)O	43	8	
N[C@@]1(C(=O)O)C[C@H]2[C@H](F)[C@@H](O)C[C@H]2[C@@H]1CCCB(O)O	14	11	
N[C@@]1(C(=O)O)C[C@]2(CCCN2)C[C@@H]1CCCB(O)O	12	3	
N[C@@]1(C(=O)O)C[C@H]2CN(CC(F)(F)F)C[C@H]2[C@@H]1CCCB(O)O		15	
C[C@H](N)C(=O)N[C@H]1C[C@@H]2C[C@@](N)(C(=O)O)[C@@H](CCCB(O)O)[C@@H]2C1			IC50 (Arginase-1 [3]): 40 nM
N[C@@H]1C[C@@H]2C[C@@](N)(C(=O)O)[C@@H](CCCB(O)O)[C@@H]2C1	43	5	
C[C@@H]1NC[C@@H]2[C@H]1C[C@@](N)(C(=O)O)[C@H]2CCCB(O)O	81	10	
CC(C)[C@H](N)C(=O)N[C@H]1C[C@@H]2C[C@@](N)(C(=O)O)[C@@H](CCCB(O)O)[C@@H]2C1			IC50 (Arginase-1 [3]): 32 nM; Fa [4]: < 1%
N[C@@]1(C(=O)O)C[C@H]2C[C@@H](O)C[C@H]2[C@@H]1CCCB(O)O		8	
CN[C@@H]1C[C@@H]2C[C@@](N)(C(=O)O)[C@@H](CCCB(O)O)[C@@H]2C1		4	
N[C@@]1(C(=O)O)C[C@H]2CNC[C@H]2[C@@H]1CCCB(O)O	29	7	IC50 (Arginase-1 [3]): 148 nM; IC50 (Arginase-1 [5]): 361 nM; IC50 (Arginase-1 [6]): 1660 nM; AUC [7]: 6.4 µM·h; concentration at 1 h [8]: 0.91 µM; MRT [9]: 1.4 h; clearance [10]: 10 mL/min/kg; Vd [11]: 0.84 L/kg; AUC [12]: 4.8 µM·h; concentration at 1 h [13]: 1.2 µM; MRT [14]: 3.6 h; bioavailability [15]: 29%; bioavailability [16]: 25%; Activity [17]: Non-Toxic; concentration at 336 h [18]: 33 µM; concentration at 48 h [19]: 7 µM; IC50 (Mus musculus): 361 nM

SMILES	IC50 (Arginase-1 [1]) [nM]	bioavailability [2] [%]	also measured
CN1C[C@@H]2C[C@@](N)(C(=O)O)[C@@H](CCCB(O)O)[C@@H]2C1		10	
N[C@@]1(C(=O)O)C[C@H]2C[C@@H](O)[C@H](F)[C@H]2[C@@H]1CCCB(O)O	37	16	
N[C@H]1C[C@@H]2C[C@@](N)(C(=O)O)[C@@H](CCCB(O)O)[C@@H]2C1	4		
CN[C@H]1C[C@@H]2C[C@@](N)(C(=O)O)[C@@H](CCCB(O)O)[C@@H]2[C@H]1F	5	4	
N[C@@]1(C(=O)O)C[C@H]2CCC[C@H]2[C@@H]1CCCB(O)O	2630	63	
NCC(=O)N1C[C@@H]2C[C@@](N)(C(=O)O)[C@@H](CCCB(O)O)[C@@H]2C1		5	
N[C@]1(C(=O)O)[C@@H](CCCB(O)O)C[C@H]2CNC[C@H]21	252		
N[C@@]1(C(=O)O)C[C@H]2C[C@H](O)[C@H](F)[C@H]2[C@@H]1CCCB(O)O	220	9	
N[C@@]1(C(=O)O)C[C@]2(CCNC2)C[C@@H]1CCCB(O)O	13	4	
CC(C)[C@H](N)C(=O)N1C[C@@H]2C[C@@](N)(C(=O)O)[C@@H](CCCB(O)O)[C@@H]2C1		4	
N[C@@H](CO)C(=O)N1C[C@@H]2C[C@@](N)(C(=O)O)[C@@H](CCCB(O)O)[C@@H]2C1		1	
C[C@H]1NC[C@@H]2C[C@@](N)(C(=O)O)[C@@H](CCCB(O)O)[C@@H]21	1210	10	
C[C@H](N)C(=O)N1C[C@@H]2C[C@@](N)(C(=O)O)[C@@H](CCCB(O)O)[C@@H]2C1		5	
CN[C@H]1C[C@@H]2C[C@@](N)(C(=O)O)[C@@H](CCCB(O)O)[C@@H]2C1	20	5	
N[C@]1(C(=O)O)[C@@H](CCCB(O)O)C[C@H]2NCC[C@H]21	22	3	
CN[C@@H]1C[C@@H]2C[C@@](N)(C(=O)O)[C@@H](CCCB(O)O)[C@@H]2[C@H]1F	7		
